Assay results as given in ChEMBL document CHEMBL1155010, “Synthesis and biological evaluation of substituted [18F]imidazo[1,2-a]pyridines and [18F]pyrazolo[1,5-a]pyrimidines for the study of the peripheral benzodiazepine receptor using positron emission tomography” (J Med Chem, 2008).

Legend:
[1] = Lipophilicity, log p at pH 7.5; format: physicochemical; details: buffer
Method in brief: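 RP-HPLC on a C18 column with methanol/0.1 M phosphate buffer pH 7.5 (60/40) at 1 mL/min. Samples were dissolved in methanol. log P7.5 was estimated by comparing retention time with that of reference compounds of known log P.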

[2] = Displacement of [3H]flumazenil from central benzodiazepine receptor in rat brain cortex membrane; format: cell membranes
Method in brief: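 Rat brain cortex membranes (100-150 µg protein) were incubated in triplicate at 25 °C for 45 min with [3H]flumazenil (2 nM) and 7 ligand concentrations (10^-10 to 10^-5 M). Nonspecific binding was set with flumazenil 20 µM. Assays were filtered, washed with ice-cold Tris/HCl pH 7.4 and counted. Ki was derived from IC50 by Cheng-Prusoff.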

Kidney [3] = experiment: Biodistribution in Sprague-Dawley rat kidney assessed per gram of tissue at 1 MBq, iv after 0.25 hrs; format: ADME, organism-based; details: in vivo
Method in brief: (§1)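 Male SD rats aged 8-10 weeks got 1 MBq [18F]tracer by tail vein in 0.1 mL. Groups of n = 4 were killed (CO2, then cervical fracture) at 0.25, 0.5, 1 and 4 h. Organs were weighed and gamma counted against a diluted standard of the injectate. Results are %ID per gram wet tissue, mean with standard deviation.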

Kidney [4] = experiment: Biodistribution in Sprague-Dawley rat kidney assessed per gram of tissue at 1 MBq, iv after 0.5 hrs; format: ADME, organism-based; details: in vivo; method in brief: as §1
Kidney [5] = experiment: Biodistribution in Sprague-Dawley rat kidney assessed per gram of tissue at 1 MBq, iv after 1 hr; format: ADME, organism-based; details: in vivo; method in brief: as §1
Kidney [6] = experiment: Biodistribution in Sprague-Dawley rat kidney assessed per gram of tissue at 1 MBq, iv after 4 hrs; format: ADME, organism-based; details: in vivo; method in brief: as §1
Heart [7] = experiment: Biodistribution in Sprague-Dawley rat heart assessed per gram of tissue at 1 MBq, iv after 0.25 hrs; format: ADME, organism-based; details: in vivo; method in brief: as §1
Heart [8] = experiment: Biodistribution in Sprague-Dawley rat heart assessed per gram of tissue at 1 MBq, iv after 0.5 hrs; format: ADME, organism-based; details: in vivo; method in brief: as §1
Heart [9] = experiment: Biodistribution in Sprague-Dawley rat heart assessed per gram of tissue at 1 MBq, iv after 1 hr; format: ADME, organism-based; details: in vivo; method in brief: as §1
Heart [10] = experiment: Biodistribution in Sprague-Dawley rat heart assessed per gram of tissue at 1 MBq, iv after 4 hrs; format: ADME, organism-based; details: in vivo; method in brief: as §1
Lung [11] = experiment: Biodistribution in Sprague-Dawley rat lungs assessed per gram of tissue at 1 MBq, iv after 0.25 hrs; format: ADME, organism-based; details: in vivo; method in brief: as §1
Lung [12] = experiment: Biodistribution in Sprague-Dawley rat lungs assessed per gram of tissue at 1 MBq, iv after 0.5 hrs; format: ADME, organism-based; details: in vivo; method in brief: as §1
Lung [13] = experiment: Biodistribution in Sprague-Dawley rat lungs assessed per gram of tissue at 1 MBq, iv after 1 hr; format: ADME, organism-based; details: in vivo; method in brief: as §1
Lung [14] = experiment: Biodistribution in Sprague-Dawley rat lungs assessed per gram of tissue at 1 MBq, iv after 4 hrs; format: ADME, organism-based; details: in vivo; method in brief: as §1
Spleen [15] = experiment: Biodistribution in Sprague-Dawley rat spleen assessed per gram of tissue at 1 MBq, iv after 0.25 hrs; format: ADME, organism-based; details: in vivo; method in brief: as §1
Spleen [16] = experiment: Biodistribution in Sprague-Dawley rat spleen assessed per gram of tissue at 1 MBq, iv after 0.5 hrs; format: ADME, organism-based; details: in vivo; method in brief: as §1
Spleen [17] = experiment: Biodistribution in Sprague-Dawley rat spleen assessed per gram of tissue at 1 MBq, iv after 1 hr; format: ADME, organism-based; details: in vivo; method in brief: as §1
Spleen [18] = experiment: Biodistribution in Sprague-Dawley rat spleen assessed per gram of tissue at 1 MBq, iv after 4 hrs; format: ADME, organism-based; details: in vivo; method in brief: as §1
Liver [19] = experiment: Biodistribution in Sprague-Dawley rat liver assessed per gram of tissue at 1 MBq, iv after 0.25 hrs; format: ADME, organism-based; details: in vivo; method in brief: as §1
Liver [20] = experiment: Biodistribution in Sprague-Dawley rat liver assessed per gram of tissue at 1 MBq, iv after 0.5 hrs; format: ADME, organism-based; details: in vivo; method in brief: as §1
Liver [21] = experiment: Biodistribution in Sprague-Dawley rat liver assessed per gram of tissue at 1 MBq, iv after 1 hr; format: ADME, organism-based; details: in vivo; method in brief: as §1
Liver [22] = experiment: Biodistribution in Sprague-Dawley rat liver assessed per gram of tissue at 1 MBq, iv after 4 hrs; format: ADME, organism-based; details: in vivo; method in brief: as §1
Adrenal [23] = experiment: Biodistribution in Sprague-Dawley rat adrenals assessed per gram of tissue at 1 MBq, iv after 0.25 hrs; format: ADME, organism-based, Adrenal tissue; details: in vivo; method in brief: as §1
Adrenal [24] = experiment: Biodistribution in Sprague-Dawley rat adrenals assessed per gram of tissue at 1 MBq, iv after 0.5 hrs; format: ADME, organism-based, Adrenal tissue; details: in vivo; method in brief: as §1
Adrenal [25] = experiment: Biodistribution in Sprague-Dawley rat adrenals assessed per gram of tissue at 1 MBq, iv after 1 hr; format: ADME, organism-based, Adrenal tissue; details: in vivo; method in brief: as §1
Adrenal [26] = experiment: Biodistribution in Sprague-Dawley rat adrenals assessed per gram of tissue at 1 MBq, iv after 4 hrs; format: ADME, organism-based, Adrenal tissue; details: in vivo; method in brief: as §1
[27] = Biodistribution in Sprague-Dawley rat testis assessed per gram of tissue at 1 MBq, iv after 0.25 hrs; format: ADME, organism-based; details: in vivo; method in brief: as §1
[28] = Biodistribution in Sprague-Dawley rat testis assessed per gram of tissue at 1 MBq, iv after 0.5 hrs; format: ADME, organism-based; details: in vivo; method in brief: as §1
[29] = Biodistribution in Sprague-Dawley rat testis assessed per gram of tissue at 1 MBq, iv after 1 hr; format: ADME, organism-based; details: in vivo; method in brief: as §1
[30] = Biodistribution in Sprague-Dawley rat testis assessed per gram of tissue at 1 MBq, iv after 4 hrs; format: ADME, organism-based; details: in vivo; method in brief: as §1
Blood [31] = experiment: Biodistribution in Sprague-Dawley rat blood at 1 MBq, iv after 1 hr; format: ADME, organism-based; details: in vivo
Method in brief: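 Male SD rats, 8-10 weeks old, given 1 MBq [18F]radiotracer by tail-vein injection in 0.1 mL. Groups of 4 killed (CO2, then cervical fracture) at 0.25, 0.5, 1 and 4 h post-injection. Tissues weighed and gamma-counted against a diluted standard of the injected solution. Activity expressed as %ID per gram wet tissue.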

Blood [32] = experiment: Biodistribution in Sprague-Dawley rat blood at 1 MBq, iv after 0.25 hrs; format: ADME, organism-based; details: in vivo; method in brief: as §1
Blood [33] = experiment: Biodistribution in Sprague-Dawley rat blood at 1 MBq, iv after 4 hrs; format: ADME, organism-based; details: in vivo; method in brief: as §1
Femur [34] = experiment: Biodistribution in Sprague-Dawley rat femur at 1 MBq, iv after 0.25 hrs; format: ADME, organism-based; details: in vivo; method in brief: as §1
Femur [35] = experiment: Biodistribution in Sprague-Dawley rat femur at 1 MBq, iv after 4 hrs; format: ADME, organism-based; details: in vivo; method in brief: as §1
[36] = Metabolic stability in Sprague-Dawley rat plasma assessed as drug remaining at 30 MBq after 0.25 hrs by Radio-HPLC analysis; format: ADME, cell-free; details: read-out: Stability
Method in brief: (§2)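 Rats received 30 MBq tracer and were sampled at 0.25, 0.5, 1 and 4 h. Plasma was diluted with water containing unlabeled carrier and KF and injected directly. Frontal cortex or olfactory bulb was sonicated in acetonitrile/water 1:1 with carrier and KF, centrifuged, and the supernatant diluted. Radio-HPLC used a precolumn switched to C18 with a CH3CN/0.05 M sodium acetate pH 5.5 gradient. Result is % parent remaining.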

[37] = Metabolic stability in Sprague-Dawley rat frontal cortex assessed as drug remaining at 30 MBq after 0.25 hrs by Radio-HPLC analysis; format: ADME, tissue-based; details: read-out: Stability; method in brief: as §2
[38] = Metabolic stability in Sprague-Dawley rat frontal cortex assessed as drug remaining at 30 MBq after 4 hrs by Radio-HPLC analysis; format: ADME, tissue-based; details: read-out: Stability; method in brief: as §2
[39] = Ratio of drug level in olfactory bulb to blood in Sprague-Dawley rat at 1 MBq, iv; format: ADME
Method in brief: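 Same rat biodistribution as above: 1 MBq iv by tail vein, n = 4 per time point, 0.25-4 h, gamma counting as %ID/g. Ratio is the olfactory bulb radioactivity concentration divided by the blood concentration at each time.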

[40] = Metabolic stability in Sprague-Dawley rat plasma assessed as drug remaining at 30 MBq after 4 hrs by Radio-HPLC analysis; format: ADME, cell-free; details: read-out: Stability; method in brief: as §2
[41] = Metabolic stability in Sprague-Dawley rat olfactory bulb assessed as drug remaining at 30 MBq after 0.25 hrs by Radio-HPLC analysis; format: ADME, tissue-based; details: read-out: Stability; method in brief: as §2
[42] = Metabolic stability in Sprague-Dawley rat olfactory bulb assessed as drug remaining at 30 MBq after 4 hrs by Radio-HPLC analysis; format: ADME, tissue-based; details: read-out: Stability; method in brief: as §2

logD [1] | Ki [2] [µM] | Drug uptake (Kidney [3]) [%ID] | Drug uptake (Kidney [4]) [%ID] | Drug uptake (Kidney [5]) [%ID] | Drug uptake (Kidney [6]) [%ID] | Drug uptake (Heart [7]) [%ID] | Drug uptake (Heart [8]) [%ID] | Drug uptake (Heart [9]) [%ID] | Drug uptake (Heart [10]) [%ID] | Drug uptake (Lung [11]) [%ID] | Drug uptake (Lung [12]) [%ID] | Drug uptake (Lung [13]) [%ID] | Drug uptake (Lung [14]) [%ID] | Drug uptake (Spleen [15]) [%ID] | Drug uptake (Spleen [16]) [%ID] | Drug uptake (Spleen [17]) [%ID] | Drug uptake (Spleen [18]) [%ID] | Drug uptake (Liver [19]) [%ID] | Drug uptake (Liver [20]) [%ID] | Compound | other results
3.2 | > 5 | – | – | – | – | – | – | – | – | – | – | – | – | – | – | – | – | – | – | CCN(CC)C(=O)Cc1c(-c2ccc(OCCCF)cc2)nn2c(C)cc(C)nc12 | –
– | – | 5.5 | 4.9 | 4.7 | 3.2 | 9 | 9 | 8.7 | 5.8 | 20 | 12.4 | 7.1 | 3.3 | 5.5 | 5.5 | 5.1 | 3.6 | 1.08 | 0.98 | CCN(CC)C(=O)Cc1c(-c2ccc(OCCC[18F])cc2)nn2c(C)cc(C)nc12 | Drug uptake (Liver [21]): 0.69 %ID; Drug uptake (Liver [22]): 0.38 %ID; Drug uptake (Adrenal [23]): 8 %ID; Drug uptake (Adrenal [24]): 7.9 %ID; Drug uptake (Adrenal [25]): 11 %ID; Drug uptake (Adrenal [26]): 12.2 %ID; Drug uptake [27]: 0.27 %ID; Drug uptake [28]: 0.28 %ID; Drug uptake [29]: 0.32 %ID; Drug uptake [30]: 0.43 %ID; Drug uptake (Blood [31]): 0.1 % ID/g; Drug uptake (Blood [32]): 0.3 % ID/g; Drug uptake (Blood [33]): 0.1 % ID/g; Drug uptake (Femur [34]): 0.6 % ID/g; Drug uptake (Femur [35]): 2.2 % ID/g; remaining at 0.25 h [36]: 10%; remaining at 0.25 h [37]: 55%; remaining at 4 h [38]: 30%
– | – | 3.8 | 3.6 | 3.5 | 2.4 | 5.8 | 5.6 | 6.4 | 4.3 | 14.6 | 8.8 | 5.7 | 2.8 | 4.6 | 4.7 | 4.5 | 3.9 | 0.63 | 0.54 | CCN(CC)C(=O)Cc1c(-c2ccc(OCC[18F])cc2)nn2c(C)cc(C)nc12 [DPA-714 F-18] | Drug uptake (Liver [21]): 0.4 %ID; Drug uptake (Liver [22]): 0.29 %ID; Drug uptake (Adrenal [23]): 5.6 %ID; Drug uptake (Adrenal [24]): 6.6 %ID; Drug uptake (Adrenal [25]): 7.8 %ID; Drug uptake (Adrenal [26]): 9.7 %ID; Drug uptake [27]: 0.18 %ID; Drug uptake [28]: 0.21 %ID; Drug uptake [29]: 0.27 %ID; Drug uptake [30]: 0.35 %ID; Drug uptake (Blood [31]): 0.1 % ID/g; Kp [39]: 2; Drug uptake (Femur [34]): 0.4 % ID/g; Drug uptake (Femur [35]): 0.7 % ID/g; remaining at 4 h [40]: < 1%; remaining at 0.25 h [37]: 55%; remaining at 4 h [38]: 10%; remaining at 0.25 h [41]: 80%; remaining at 4 h [42]: 40%
2.5 | > 5 | – | – | – | – | – | – | – | – | – | – | – | – | – | – | – | – | – | – | CCN(CC)C(=O)Cc1c(-c2ccc(OCCF)cc2)nn2c(C)cc(C)nc12 [DPA-714] | –
